The source of these data is ChEMBL document CHEMBL1275600, “Prophylactic activity of intramuscular peramivir in mice infected with a recombinant influenza A/WSN/33 (H1N1) virus containing the H274Y neuraminidase mutation” (Antimicrob Agents Chemother, 2010).

A word on the Cmax: it is the maximum level reached in the sampled fluid or tissue.

Series [1] relates to Influenza A virus. Put plainly: Antiviral activity against recombinant Influenza A/WSN/33 (H1N1) virus infected in BALB/c mouse assessed as survival of mouse at 45 mg/kg, im administered as single dose. It is filed as functional, organism-based. On the set-up: dose 45 mg/kg. The following applies: A/WSN/1933(H1N1). The gist of the method:
(§1)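 Male BALB/c mice, 6–8 weeks old and 20–25 g, were randomized by weight, 4 per cage, in groups of 12. Drug at 50 mg/ml in saline buffered to pH 3.0 was given by IM hip injection, first dose 1 h before challenge. Mice were infected intranasally under isoflurane with 8 × 10^3 PFU of cell-grown recombinant virus in 30 μl PBS. Mortality was recorded daily for 14 days.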

Series [2] relates to Influenza A virus. Put plainly: Antiviral activity against recombinant Influenza A/WSN/33 (H1N1) virus infected in BALB/c mouse assessed as survival of mouse at 90 mg/kg, im administered as single dose. More on the design: dose 90 mg/kg. The series is classed as functional, organism-based. Conditions: A/WSN/1933(H1N1). Summed up:
as §1

The subject of series [3] is Influenza A virus. The series can be described thus: Antiviral activity against recombinant Influenza A/WSN/33 (H1N1) virus infected in BALB/c mouse assessed as survival of mouse at 45 mg/kg, im once daily for 5 days. The series is classed as functional, organism-based. On the set-up: dose 45 mg/kg. Conditions: A/WSN/1933(H1N1). The gist of the method:
as §1

Series [4] deals with Mus musculus. The series can be described thus: Toxicity against BALB/c mouse assessed as mortality at 45 mg/kg, im once daily for 5 days measured after 14 days. It is filed as organism-based. On the set-up: dose 45 mg/kg, route intramuscular. The following applies: in vivo, 336 h. The gist of the method:
(§2)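 Uninfected male BALB/c mice, 6 per group, received IM drug at 45 mg/kg once daily for 5 days, dissolved at 50 mg/ml in pH 3.0 buffered saline, or PBS. Body weight and mortality were monitored daily for 14 days.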

Series [5] deals with Mus musculus. The series can be described thus: Toxicity against recombinant Influenza A/WSN/33 (H1N1) virus infected BALB/c mouse assessed as weight loss at 45 mg/kg, im once daily for 5 days measured after 14 days. On the set-up: dose 45 mg/kg, route intramuscular. It is filed as organism-based. Conditions: in vivo, 336 h. The gist of the method:
(§3)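 Male BALB/c mice, groups of 12, received IM drug at 50 mg/ml in pH 3.0 buffered saline, starting 1 h before intranasal infection with 8 × 10^3 PFU of recombinant virus. Body weight was monitored daily for 14 days. Mean weight loss was compared across regimens by one-way ANOVA, with uninfected PBS-treated mice as reference.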

Series [6] concerns Mus musculus. Put plainly: Toxicity against recombinant Influenza A/WSN/33 (H1N1) virus infected BALB/c mouse assessed as weight loss at 45 mg/kg, im administered as single dose and measured after 14 days. The following applies: in vivo, 336 h. It is filed as organism-based. On the set-up: dose 45 mg/kg, route intramuscular. The gist of the method: as §3
Series [7] concerns Mus musculus. The series can be described thus: Toxicity against recombinant Influenza A/WSN/33 (H1N1) virus infected BALB/c mouse assessed as weight loss at 90 mg/kg, im administered as single dose and measured after 14 days. The following applies: in vivo, 336 h. On the set-up: dose 90 mg/kg, route intramuscular. It is filed as organism-based. The gist of the method: as §3

The test system of series [8] is Mus musculus. Put plainly: Toxicity against BALB/c mouse assessed as weight loss in mouse at 45 mg/kg, im once daily for 5 days measured after 14 days. The series is classed as organism-based. More on the design: dose 45 mg/kg, route intramuscular. Conditions: in vivo, 336 h. Summed up: as §2
In series [9] the test system is Influenza A virus. The series can be described thus: Antiviral activity against Influenza A/WSN/33 (H1N1) virus infected in mouse assessed as survival rate at 10 mg/kg, im administered 4 days before viral challenge. It is filed as functional. The following applies: A/WSN/1933(H1N1), route intramuscular.
In series [10] the test system is Influenza A virus. Put plainly: Antiviral activity against Influenza A/WSN/33 (H1N1) virus infected in mouse assessed as survival rate at 10 mg/kg, po administered 4 days before viral challenge. The following applies: A/WSN/1933(H1N1). It is filed as functional.
A short description of series [11]: Cmax in mouse at 30 mg/kg, im administered as single dose and measured after 30 mins. More on the design: dose 30 mg/kg, route intramuscular. It is filed as ADME, organism-based. Conditions: in vivo.
Series [12] in a line: Cmax in mouse at 30 mg/kg, im administered as single dose and measured after 24 hrs. It is filed as ADME, organism-based. More on the design: dose 30 mg/kg, route intramuscular. Conditions: in vivo.
For series [13], the target named is Neuraminidase (Influenza A virus (strain A/Wilson-Smith/1933 H1N1) (Influenza A virus(strain A/WS/1933 H1N1))) (UniProt P03470). Conditions: Influenza A virus (A/WSN/1933(H1N1)); 10 mg/kg.
Series [14] has the same target. Conditions: Influenza A virus (A/WSN/1933(H1N1)); 2 to 20 mg/kg.

Calls of active or inactive are those of the source. The rule behind the calls is not given here.

Neuraminidase (Influenza A virus (strain A/Wilson-Smith/1933 H1N1) (Influenza A virus(strain A/WS/1933 H1N1))), sequence (P03470 whole entry): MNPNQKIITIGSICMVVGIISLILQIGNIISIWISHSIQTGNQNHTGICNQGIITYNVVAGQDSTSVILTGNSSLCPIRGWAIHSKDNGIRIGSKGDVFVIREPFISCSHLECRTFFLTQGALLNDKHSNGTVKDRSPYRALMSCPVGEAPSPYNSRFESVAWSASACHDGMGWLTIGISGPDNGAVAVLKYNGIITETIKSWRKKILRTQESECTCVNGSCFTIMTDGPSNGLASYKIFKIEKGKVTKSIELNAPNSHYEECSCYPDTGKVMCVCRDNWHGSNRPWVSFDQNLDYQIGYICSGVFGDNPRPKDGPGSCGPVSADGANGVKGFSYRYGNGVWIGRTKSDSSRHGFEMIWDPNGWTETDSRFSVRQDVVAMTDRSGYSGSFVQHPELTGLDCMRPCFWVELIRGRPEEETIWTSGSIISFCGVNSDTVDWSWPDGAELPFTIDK

Consider `CCC(CC)[C@H](NC(C)=O)[C@@H]1[C@H](O)[C@@H](C(=O)O)C[C@H]1NC(=N)N` [PERAMIVIR ANHYDROUS], for which the outcome with Influenza A virus [1], in the series on Influenza A virus [2] and in the series on Influenza A virus [3] was Active. For the same molecule, the Activity result with Mus musculus [4], with Mus musculus [5], in the series on Mus musculus [6], in the series with Mus musculus [7] and in the series with Mus musculus [8] was “Non-toxic” each time. In addition, the survival at 10 mg/kg in the series with Influenza A virus [9] was found to be 100%; in the series on Influenza A virus [10] it was 50%. For the same molecule, the Cmax in series [11] came out at 17700 ng/mL; in [12], 29.3 ng/mL. Further, the values for the T1/2 in [13] and in series [14] were greater than 24 h and 1.25 h, respectively.
